Consider 97 compounds from ChEMBL document CHEMBL4513216, “Probing the Open Global Health Chemical Diversity Library for Multistage-Active Starting Points for Next-Generation Antimalarials” (ACS Infect Dis, 2020).

A short description of the data set: Toxicity liver stage against HepG2, at 10uM. The data set is classed as cell-based. As to conditions: human, HepG2-A16-CD81EGFP cells; read-out: INHIBITION
Further details: test concentration 10 uM, cell line HepG2-A16-CD81EGFP. In a few lines: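 Uninfected HepG2-A16-CD81EGFP cells, 3 × 10^3 per well, 1536-well, plated on prespotted compound at 10 μM final, parasite-free screening media added to match infected plates; puromycin 10 μM positive, DMSO 0.5% negative; run in parallel with 48 h PbLuc assay at 37 °C, 5% CO2; viability by CellTiter-Glo luminescence, normalized to controls.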

On to `Cc1nc2cc(C(=O)N3C[C@@H](NS(C)(=O)=O)[C@H](C(C)C)C3)ccc2[nH]1`, for which the cytotoxicity at 10 µM is -4.47%. For `O=C1N(Cc2ccccc2)C[C@H]2CN(Cc3ccccc3Cl)CCN12` the value was 2.23%. As for `O=C(c1ccncc1)N1CCC(c2nc(O)cc(-c3cccnc3)n2)C1` (configuration not stated), the figure is -0.0788%; as for `CC(=O)C1(c2ccccc2)CCN(C(=O)c2ccc3nnnn3c2)CC1`, 20.1%; as for `O[C@H]1CN(Cc2cccc(C(F)(F)F)c2)CC[C@@]12CCCO2`, -19.6%. With `CCC(C)NC(=O)c1nn(C)c(NC(=O)c2ccccc2OC)c1F` (configuration not stated), the cytotoxicity at 10 µM is -6.24%. Take `O=C(O)CN(C(=O)c1ccccc1)[C@H]1C[C@H]2CCOC[C@H]2C1`: the cytotoxicity at 10 µM is -1.03%. As for `N#Cc1cc(Cn2cnc(C3CCC3)cc2=O)ccc1F`, the figure is -0.908%; as for `CCN1CCC(CC(=O)NCC(O)c2cccc(OC)c2)CC1` (configuration not stated), -6.87%; as for `Cc1ccccc1C(CNc1ncnc2c1CCNCC2)N(C)C` (configuration not stated), 21.5%. As for `CN(C)C(C(=O)N1Cc2ccccc2C1)c1ccccc1F` (configuration not stated), the figure is -1.91%; as for `CCC(O)CN1CCN(C(=O)Cc2ccc(OC)cc2OC)CC1` (configuration not stated), -23.8%. On to `O=C(O)c1cnc(N2CCC(O)CC2)nc1COc1cccc(F)c1`, for which the cytotoxicity at 10 µM is -9.09%. With `CCCOCC1CCN(C(=O)Cn2ncc(N3CCCC3)cc2=O)C1` (configuration not stated), the cytotoxicity at 10 µM stood at 3.41%. With `O=C(NCCOc1ncc(Cl)cc1Cl)c1ccoc1`, the cytotoxicity at 10 µM stood at 0.191%. Consider `Cc1cc2[nH]c(O)nc2cc1NCc1ccc(F)cc1`, for which the cytotoxicity at 10 µM stood at 16.1%.

Regarding `O=S(=O)(c1cnccc1N1CCN(CCO)CC1)N1CCCCC1`, the cytotoxicity at 10 µM was 15.7%.

In the case of `Cc1ncc2c(n1)CN(CCCc1ccccc1)CC2`, the cytotoxicity at 10 µM was -34.7%. For `O=C(NC1CCCCC1)N1C[C@H]2CN(c3cnccn3)C[C@@]2(C(=O)O)C1` the value was 13.7%; for `CC(=O)N[C@@H]1CN(C(=O)c2csc(C(C)C)n2)C[C@H]1C(C)C`, -6.71%; for `CCc1[nH]ncc1C(=O)N1CCCN(Cc2nccn2C(C)C)CC1`, -8.92%. As for `CC(C)N1CCC(CC(=O)NC(C(=O)O)c2ccc(F)cc2)CC1` (configuration not stated), the figure is 0.0453%; as for `Cc1ccccc1C1CCN(C(=O)CCNC(=O)C(C)(C)C)C1` (configuration not stated), -5.47%.

Regarding `CCS(=O)(=O)c1ccccc1N1CCC(NC(=O)C(C)C)CC1`, the cytotoxicity at 10 µM is -3.87%. As for `COc1cc(CNC(=O)C2CC(=O)N(C(C)C)C2)ccn1` (configuration not stated), the figure is -5.36%; as for `O=C(NC1(c2nccs2)CCCC1)c1cc(C2CC2)on1`, 6.65%. As for `CC(=O)N1CC(c2ccnc(Nc3ccc(C)cn3)n2)C1`, the figure is -31.1%; as for `Cc1ccc(C(CNCc2cnn(C(C)C)c2)N2CCOCC2)s1` (configuration not stated), -21.3%. Consider `NC(=O)NC(=O)CCn1ccc(-c2ccc(F)cc2)n1`, for which the cytotoxicity at 10 µM amounted to 4.19%. For `CC(SCCNS(=O)(=O)c1cnn(C)c1)c1cccc(F)c1` (configuration not stated) the value was 17.3%; for `CCCc1cc(NCCn2cccn2)n2ncnc2n1`, 5.28%; for `CN(C)CCN(Cc1ccsc1)C(=O)C1=NNC(=O)CC1`, 6.62%. As for `COc1cccc(CNC(=O)N2CCCC(Cn3cc(CN)nn3)C2)c1` (configuration not stated), the cytotoxicity at 10 µM was -2.07%. For `O=C(CC1CC1)N(Cc1cccnc1)CC1CCN(C2CCCC2)CC1` the value was 5.95%; for `O=C1CC2(CCN(Cc3ccncc3)C2)CN1c1ccc2c(c1)OCO2` (configuration not stated), -74.1%; for `CSc1ccc(C(=O)N2CCOCC2c2c(C)n[nH]c2C)o1` (configuration not stated), -10.3%. For `CCN(Cc1ccco1)C(=O)NCc1nnc2n1CCCCC2` the value was -4.73%; for `Cc1cccc(N2CCN(CC(=O)N3CCCC(N(C)C)CC3)CC2)c1` (configuration not stated), -3.73%.

For the compound `c1cncc(N2CC[C@@H]3CN(CC4CC4)C[C@@H]3C2)c1`, the cytotoxicity at 10 µM is -4.74%. For `Cn1ccc(C(=O)N2CCCC(Cc3cnc4ccccc4c3)C2)n1` (configuration not stated), the cytotoxicity at 10 µM was -6.19%. For `C[C@H]1CN(Cc2cnn(C)c2)C[C@@]12CCN(Cc1cccnc1)C2=O` the value was 8.99%; for `CN(C)c1ncccc1CNC(=O)NCc1ccc(Cl)s1`, 9.21%; for `CN(Cc1ccncc1)C(=O)NC1CCS(=O)(=O)C1` (configuration not stated), -2.94%.

On to `CN1CCN(Cc2cccnc2)C2(CCN(c3ncccn3)C2)C1=O` (configuration not stated), for which the cytotoxicity at 10 µM came to 1.31%. For `CN1CCN(Cc2cn3c(n2)CN(C(=O)N2CCOCC2)CC3)CC1` the value was -18.3%. In the case of `Cc1cccc(Cn2nc(C3CCNCC3)n(-c3ccccc3)c2=O)c1`, the cytotoxicity at 10 µM is -4.68%. As for `CCc1nc(C2CCCN2CC(=O)NCCc2ccsc2)no1` (configuration not stated), the figure is -2.81%. With `CCNc1cc2c(nn1)CCN(C(=O)c1cc3ccccc3[nH]c1=O)C2`, the cytotoxicity at 10 µM was -1.41%.

For the compound `CCCN1CCCn2nc(CNC(=O)CCc3scnc3C)cc2C1`, the cytotoxicity at 10 µM stood at 1.47%.

As to `Cn1cncc1CN1CCC(O)(Cn2nc(-c3cccs3)oc2=O)CC1`, the cytotoxicity at 10 µM was -5.46%.

Regarding `Cc1nc(CNC(=O)c2cc(COc3cccc(F)c3)[nH]n2)n[nH]1`, the cytotoxicity at 10 µM is -2.52%. In the case of `Cc1nc(N2CCN(C)CC2)ncc1C(=O)N1C[C@@H](C)[C@@](C)(O)C1`, the cytotoxicity at 10 µM amounted to 2.32%. For `CNC(=O)Cc1ccc(NC(=O)NCc2nc(C)sc2C)cc1` the value was -4.36%; for `CCn1cc(C(=O)NCC(OC)c2cccc(Cl)c2)cn1` (configuration not stated), -8.87%.

With `Cc1ccc(C(=O)N2CCCCC2CNC(N)=O)s1` (configuration not stated), the cytotoxicity at 10 µM is -0.519%.

As for `CCC(NS(=O)(=O)c1ccc(C(=O)NC2CC2)cc1)c1ccnn1C` (configuration not stated), the cytotoxicity at 10 µM turned out to be 9.65%. For `COc1ccccc1OC(C)CNC(=O)c1cnc[nH]1` (configuration not stated) the value was 1.57%. On to `O=S(=O)(C1CC1)N1CCO[C@H]2[C@H](OCC3CC3)CC[C@@H]21`, for which the cytotoxicity at 10 µM amounted to 5.61%.

Regarding `CC(CS(C)(=O)=O)NCc1cc(Cl)ccc1F` (configuration not stated), the cytotoxicity at 10 µM was -46.6%. For `C1CC(NCc2nnc(C3CC3)o2)CN(Cc2noc(C3CC3)n2)C1` (configuration not stated), the cytotoxicity at 10 µM is -19%. In the case of `CCCS(=O)(=O)Nc1ccc2c(c1)OCC(C)(C)C(=O)N2C`, the cytotoxicity at 10 µM is -10.8%. As for `c1csc(C2(NCc3csc(C4CC4)n3)CCCC2)n1`, the figure is -3.75%; as for `O=C(NCCNc1ccc(C(F)(F)F)cn1)c1ccc(F)cc1Cl`, -7.65%. As for `O=C1OCCN1Cc1ncnn1Cc1c(F)cccc1Cl`, the figure is -1.26%. For `NC(=O)NC(CC(=O)NCCc1ccc(F)cc1)c1ccccc1` (configuration not stated) the value was -2.39%; for `Cc1n[nH]c(C)c1C1COCCN1C(=O)c1ccc2c(c1)CCO2` (configuration not stated), -4.01%.

In the case of `O=C(c1ccc(-c2ccoc2)nc1)N1CCCN(C2CCCCC2)CC1`, the cytotoxicity at 10 µM came to 7.69%.

Consider `O=C(Nc1cnn(Cc2ccccc2)c1)N1CCN(CCO)CC1`, for which the cytotoxicity at 10 µM was determined as 2.11%. For `CCC1CN(CCNS(C)(=O)=O)c2ccccc2O1` (configuration not stated) the value was -2.67%. As for `COc1ncccc1C(=O)N1CCCC1c1nc(-c2ccccc2)no1` (configuration not stated), the figure is 1.75%. For `CCS(=O)(=O)NCCNc1c(C#N)cnc2c(C)cc(F)cc12` the value was -0.453%; for `CN(Cc1ccncc1)C1COC2(CCN(Cc3ccco3)CC2)C1` (configuration not stated), -77.9%.

`N#CCC(=O)NCc1nnc2n1CCN(Cc1nccs1)C2`: the cytotoxicity at 10 µM is -149%.

On to `Cc1ccc(NC2CCN(C(=O)COc3cccnc3)CC2)nn1`, for which the cytotoxicity at 10 µM stood at 1.3%. As to `CCCN1CCCN(C(=O)c2oc(C)nc2C)CC1`, the cytotoxicity at 10 µM was 24.3%. As for `Cc1ccc(C)c(CSc2nnc(C(N)C(C)C)o2)c1` (configuration not stated), the figure is 9.24%; as for `Cc1cc(C(=O)NCC(C)N2CCc3ccccc32)on1` (configuration not stated), -22.8%; as for `CCN(CC)C(=O)c1ccc(-n2ncc(C#N)c2N)cc1`, 0.796%.

Take `COc1c(C)cnc(CN2CCCC2Cn2nc(C)nc2C)c1C` (configuration not stated): the cytotoxicity at 10 µM was -3.21%. For the compound `Cc1nn(C)c2ncnc(N3CCCC(C)(O)C3)c12` (configuration not stated), the cytotoxicity at 10 µM was 0.541%. Turning to `Cc1noc(C)c1CN1C[C@@H]2CCCO[C@@H]2[C@H](Nc2ccccn2)C1`, the cytotoxicity at 10 µM was 5.44%.

As to `Cc1ccccc1N1CCN(C(=O)c2cnn(C(C)C)c2)C(C)C1` (configuration not stated), the cytotoxicity at 10 µM was 1.48%.

Take `CSC1(CNC(=O)NC(C)c2ccc(F)c(F)c2)CCOCC1` (configuration not stated): the cytotoxicity at 10 µM was found to be 1.71%.

Consider `Cc1cc(C(O)CCNC(=O)c2ccc(Cl)s2)c(C)o1` (configuration not stated), for which the cytotoxicity at 10 µM is -1.22%. Take `COc1cccc(OC)c1CN1CCC2(CC(Nc3ccncn3)C2)C1` (configuration not stated): the cytotoxicity at 10 µM is 3.71%. With `CN(Cc1ccc(C#N)cc1)c1ncc(C(N)=O)cc1Cl`, the cytotoxicity at 10 µM turned out to be 18.5%. Consider `CN(C(=O)NCc1ccncc1)C1CCN(c2ccccc2)C1=O` (configuration not stated), for which the cytotoxicity at 10 µM is -13.5%. For `Cc1nc(C)n(CC2CCCN(c3ncnc4ccsc34)C2)n1` (configuration not stated) the value was 42.4%. As for `O=C(c1cnc(NCCC2CCCO2)c(Cl)c1)N1CCCCC1` (configuration not stated), the figure is -2.01%; as for `CN(Cc1cccc(O)c1)Cc1cnn(C)c1`, -0.198%; as for `CS(=O)(=O)N1CCC(Oc2ccc(C#N)cc2)CC1`, -8.97%. For `Cc1ccc(CNC(=O)CCC(=O)NCCC(C)C)o1` the value was -9.74%; for `CCc1cnc(N)nc1N1CCCC2(CCOCC2)C1`, -135%. Take `O=C(c1cccnc1N1CCOCC1)N1CCCC(n2cccn2)C1` (configuration not stated): the cytotoxicity at 10 µM was determined as 0.985%. `Cc1nccc(-c2cccc(NCC(=O)N3CCOC(C)C3)c2)n1` (configuration not stated): the cytotoxicity at 10 µM was -0.776%. As for `CN(C)c1ccc(C(=O)Nc2ccn(Cc3ccccn3)n2)cn1`, the figure is -0.677%. For the compound `COc1cc(NC(=O)NC2CCOCC2)ccc1N1CCOC1=O`, the cytotoxicity at 10 µM was -4.59%.
